Test results from ChEMBL document CHEMBL2169852, “Naphthomycins L-N, ansamycin antibiotics from Streptomyces sp. CS” (J Nat Prod, 2012).
Values after ≈ are worked out from the molar mass of the structure shown. Active and inactive are the calls of the source. The calls are words filed in the database; no cut-off is given here.

What was measured:
Fusarium oxysporum [1] = assay: Antifungal activity against Fusarium oxysporum at 800 ug/ml incubated for 48 hrs by microdilution method; type: functional, organism-based
Method in brief: (§1)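 Modified standardized broth microdilution. Phytopathogenic fungi pre-grown on PDA at 22 °C for 7–10 days. Test compounds added at 50–800 μg/mL to wells with fungal suspension, 0.2 mL final volume, DMSO ≤3% final. DMSO served as negative control and fungus without compound as positive control. Incubation 22 °C, 48 h. MIC taken as lowest concentration with no visible growth. Run in triplicate.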

A549 [2] = assay: Growth inhibition of human A549 cells at 40 uM by MTT assay; type: functional, cell-based
MCF7 [3] = assay: Growth inhibition of human MCF7 cells at 40 uM by MTT assay; type: functional, cell-based
[4] = Antifungal activity against Gaeumannomyces graminis at 800 ug/ml incubated for 48 hrs by microdilution method; type: functional; method in brief: as §1
SMMC-7721 [5] = assay: Growth inhibition of human SMMC7721 cells at 40 uM by MTT assay; type: functional, cell-based
Fusarium verticillioides [6] = assay: Antifungal activity against Fusarium moniliforme at 800 ug/ml incubated for 48 hrs by microdilution method; type: functional, organism-based; method in brief: as §1
[7] = Antifungal activity against Verticillium cinnabarinum at 800 ug/ml incubated for 48 hrs by microdilution method; type: functional; method in brief: as §1
SW480 [8] = assay: Growth inhibition of human SW480 cells at 40 uM by MTT assay; type: functional, cell-based
Pyricularia oryzae [9] = assay: Antifungal activity against Pyricularia oryzae at 800 ug/ml incubated for 48 hrs by microdilution method; type: functional, organism-based
Method in brief: (§2)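 Fungus pre-grown on PDA at 22 °C for 7–10 days. Modified standardized broth microdilution with compounds at 50–800 μg/mL (final) in fungal suspension, final DMSO ≤3%. DMSO-only and compound-free fungal wells served as controls. Incubated at 22 °C for 48 h. MIC is the lowest concentration with no visible growth. Run in triplicate.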

HL-60 [10] = assay: Growth inhibition of human HL60 cells at 40 uM by MTT assay; type: functional, cell-based
A549 [11] = assay: Growth inhibition of human A549 cells by MTT assay; type: functional, cell-based
HL-60 [12] = assay: Growth inhibition of human HL60 cells by MTT assay; type: functional, cell-based
Pyricularia oryzae [13] = assay: Antifungal activity against Pyricularia oryzae incubated for 48 hrs by microdilution method; type: functional; method in brief: as §2
[14] = Antifungal activity against Gaeumannomyces graminis incubated for 48 hrs by microdilution method; type: functional; method in brief: as §1
SW480 [15] = assay: Growth inhibition of human SW480 cells by MTT assay; type: functional, cell-based
[16] = Antifungal activity against Verticillium cinnabarinum incubated for 48 hrs by microdilution method; type: functional; method in brief: as §1
MCF7 [17] = assay: Growth inhibition of human MCF7 cells by MTT assay; type: functional, cell-based
Fusarium verticillioides [18] = assay: Antifungal activity against Fusarium moniliforme incubated for 48 hrs by microdilution method; type: functional; method in brief: as §1
Fusarium oxysporum [19] = assay: Antifungal activity against Fusarium oxysporum incubated for 48 hrs by microdilution method; type: functional; method in brief: as §1
SMMC-7721 [20] = assay: Growth inhibition of human SMMC7721 cells by MTT assay; type: functional, cell-based

C/C1=C/C=C\C=C\[C@H](C)[C@@H](O)CC(=O)/C(C)=C/C[C@H](O)/C=C/[C@H](C)[C@H](O)[C@@H](C)/C=C(\C)C(=O)c2c(O)c(C)cc3c2C(=O)C(SCC(=O)O)=C(NC1=O)C3=O
Activity (Fusarium oxysporum [1]): inactive | growth inhibition (GI) (A549 [2]): inactive | growth inhibition (GI) (MCF7 [3]): inactive | Activity [4]: inactive | growth inhibition (GI) (SMMC-7721 [5]): inactive | Activity (Fusarium verticillioides [6]): inactive | Activity [7]: inactive | growth inhibition (GI) (SW480 [8]): inactive | Activity (Pyricularia oryzae [9]): inactive | growth inhibition (GI) (HL-60 [10]): inactive

C/C1=C/C=C\C=C\[C@H](C)[C@@H](O)CC(=O)/C(C)=C/C[C@H](O)/C=C/[C@H](C)[C@H](O)[C@@H](C)/C=C(\C)C(=O)c2c(O)c(C)cc3c2C(=O)C(NCCSC2=C4NC(=O)\C(C)=C/C=C\C=C\[C@H](C)[C@@H](O)CC(=O)/C(C)=C/C[C@H](O)/C=C/[C@H](C)[C@H](O)[C@@H](C)/C=C(\C)C(=O)c5c(O)c(C)cc(c5C2=O)C4=O)=C(NC1=O)C3=O
Activity (Fusarium oxysporum [1]): inactive | growth inhibition (GI) (A549 [2]): inactive | growth inhibition (GI) (MCF7 [3]): inactive | Activity [4]: inactive | growth inhibition (GI) (SMMC-7721 [5]): inactive | Activity (Fusarium verticillioides [6]): inactive | Activity [7]: inactive | growth inhibition (GI) (SW480 [8]): inactive | Activity (Pyricularia oryzae [9]): inactive | growth inhibition (GI) (HL-60 [10]): inactive

C/C1=C/C=C\C=C\[C@H](C)[C@@H](O)CC(=O)/C(C)=C/C[C@H](O)/C=C/[C@H](C)[C@H](O)[C@@H](C)/C=C(\C)C(=O)c2c(O)c(C)cc3c2C(=O)C=C(NC1=O)C3=O
Activity (Fusarium oxysporum [1]): inactive | growth inhibition (GI) (A549 [2]): inactive | growth inhibition (GI) (MCF7 [3]): inactive | Activity [4]: inactive | growth inhibition (GI) (SMMC-7721 [5]): inactive | Activity (Fusarium verticillioides [6]): inactive | Activity [7]: inactive | growth inhibition (GI) (SW480 [8]): inactive | Activity (Pyricularia oryzae [9]): inactive | growth inhibition (GI) (HL-60 [10]): inactive

C/C1=C/C=C\C=C\[C@H](C)[C@@H](O)CC(=O)/C(C)=C/C[C@H](O)/C=C/[C@H](C)[C@H](O)[C@@H](C)/C=C(\C)C(=O)c2c(O)c(C)cc3c2C(=O)C(O)=C(NC1=O)C3=O
Activity (Fusarium oxysporum [1]): inactive | growth inhibition (GI) (A549 [2]): inactive | growth inhibition (GI) (MCF7 [3]): inactive | Activity [4]: inactive | growth inhibition (GI) (SMMC-7721 [5]): inactive | Activity (Fusarium verticillioides [6]): inactive | Activity [7]: inactive | growth inhibition (GI) (SW480 [8]): inactive | Activity (Pyricularia oryzae [9]): inactive | growth inhibition (GI) (HL-60 [10]): inactive

C/C1=C/C=C\C=C\[C@H](C)[C@@H](O)CC(=O)/C(C)=C/C[C@H](O)/C=C/[C@H](C)[C@H](O)[C@@H](C)/C=C(\C)C(=O)c2c(O)c(C)cc3c2C(=O)C(Cl)=C(NC1=O)C3=O [NAPHTHOMYCIN A]
IC50 (A549 [11]): 15.9 µM | IC50 (HL-60 [12]): 25.6 µM | MIC (Pyricularia oryzae [13]): 400 µg/mL (≈ 555 µM) | MIC [14]: 400 µg/mL (≈ 555 µM) | IC50 (SW480 [15]): 11.7 µM | MIC [16]: 400 µg/mL (≈ 555 µM) | IC50 (MCF7 [17]): 11.7 µM | MIC (Fusarium verticillioides [18]): 100 µg/mL (≈ 139 µM) | MIC (Fusarium oxysporum [19]): 400 µg/mL (≈ 555 µM) | IC50 (SMMC-7721 [20]): 16.6 µM

C/C1=C/C=C\C=C\[C@H](C)[C@@H](O)CC(=O)/C(C)=C/C[C@H](O)/C=C/[C@H](C)[C@H](O)[C@@H](C)/C=C(\C)C(=O)c2c(O)c(C)cc3c2C(=O)C(N)=C(NC1=O)C3=O [NAPHTHOMYCIN L]
MIC (Pyricularia oryzae [13]): 600 µg/mL (≈ 856 µM) | MIC [14]: 600 µg/mL (≈ 856 µM) | growth inhibition (GI) (A549 [2]): inactive | growth inhibition (GI) (MCF7 [3]): inactive | growth inhibition (GI) (SMMC-7721 [5]): inactive | MIC [16]: 600 µg/mL (≈ 856 µM) | MIC (Fusarium verticillioides [18]): 300 µg/mL (≈ 428 µM) | growth inhibition (GI) (SW480 [8]): inactive | MIC (Fusarium oxysporum [19]): 600 µg/mL (≈ 856 µM) | growth inhibition (GI) (HL-60 [10]): inactive
